Results: ChEMBL document CHEMBL4382276, “New in Vitro Assay Measuring Direct Interaction of Nonsense Suppressors with the Eukaryotic Protein Synthesis Machinery” (ACS Med Chem Lett, 2018)
Activity calls are given as the source filed them. No cut-off for these calls is given here.

What was measured:
[1] = Induction of read through activity at cricket paralysis virus-internal ribosome entry site premature termination codon UGA assessed as increase in octapeptide formation from FKVRQ-tRNAGln measured after 20 mins in presence of Typ-tRNA, Leu-tRNA and [35S]-Met-tRNA by co-sedimentation assay
Cricket paralysis virus [2] = experiment: Induction of read through activity at cricket paralysis virus-internal ribosome entry site premature termination codon UGA assessed as ratio of plateau octapeptide to FKVRQ-tRNAGln measured after 20 mins in presence of Typ-tRNA, Leu-tRNA and [35S]-Met-tRNA by co-sedimentation assay
[3] = at cricket paralysis virus-internal ribosome entry site codon UGG assessed as from FKVRQ-tRNAGln at EC50 to 2 times EC50 measured after 20 mins in presence of Typ-tRNA, Leu-tRNA and [35S]-Met-tRNA by co-sedimentation assay
Cricket paralysis virus [4] = experiment: Inhibition of read through activity at cricket paralysis virus-internal ribosome entry site premature termination codon UGA assessed as decrease in octapeptide formation from FKVRQ-tRNAGln at 600 uM measured after 20 mins in presence of Typ-tRNA, Leu-tRNA and [35S]-Met-tRNA by co-sedimentation assay
[5] = Inhibition of read through activity at cricket paralysis virus-internal ribosome entry site codon UGG assessed as decrease in octapeptide formation from FKVRQ-tRNAGln at 600 uM measured after 20 mins in presence of Typ-tRNA, Leu-tRNA and [35S]-Met-tRNA by co-sedimentation assay
[6] = Induction of read through activity at cricket paralysis virus-internal ribosome entry site codon UGA assessed as increase in octapeptide formation from FKVRQ-tRNAGln at 30 to 600 uM measured after 20 mins in presence of Typ-tRNA, Leu-tRNA and [35S]-Met-tRNA by co-sedimentation assay
Cricket paralysis virus [7] = experiment: (§1) Induction of read through activity at cricket paralysis virus-internal ribosome entry site codon UGG assessed as rate constant for octapeptide formation from FKVRQ-tRNAGln at 500 uM preincubated for 30 secs in presence of Typ-tRNA followed by Leu-tRNA and [35S]-Met-tRNA addition by co-sedimentation assay
Method in brief: (§2)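 Time course with the same components: POST5 complex 0.02 μM, aminoacyl-tRNAs 0.08 μM each, eEF1A, eEF2, eRF1 0.010 μM, eRF3 0.020 μM, Buffer 4, 37 °C. Aliquots taken from 30 s to 20 min and MES-quenched. Octapeptide measured by ribosome cosedimentation or by base release and thin layer electrophoresis. Rate constants derived from the time courses.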

Cricket paralysis virus [8] = experiment: as §1, with “site premature termination” for “site”, “UGA” for “UGG”; method in brief: as §2
Cricket paralysis virus [9] = experiment: as §1, with “5” for “500”
Method in brief: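 POST5 complex (0.02 μM) mixed with Trp-tRNATrp, Leu-tRNALeu and [35S]-Met-tRNAMet (0.08 μM each), eEF1A (0.08 μM), eEF2 (1.0 μM), eRF1 (0.010 μM) and eRF3 (0.020 μM), with or without NonSup. Incubation at 37 °C in Tris-HCl pH 7.5 buffer for 30 s to 20 min. Quench with 0.5 M MES pH 6.0 at 0 °C, ultracentrifuge through 1.1 M sucrose, and count ribosome-cosedimenting [35S] octapeptidyl-tRNA.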

Cricket paralysis virus [10] = experiment: Induction of read through activity at cricket paralysis virus-internal ribosome entry site premature termination codon UGA assessed as eEF2-induced 80S-Stop-IRES-PRE6 formation from 80S-Stop-IRES-POST5 at 1 to 10 uM by FRET assay
[11] = Induction of read through activity at cricket paralysis virus-internal ribosome entry site codon UGG assessed as eEF2-induced 80S-Trp-IRES-PRE6 formation from 80S-Trp-IRES-POST5 by FRET assay
[12] = Induction of 80S ribosome-internal ribosome entry site (unknown origin) precipitable particle formation at 30 uM measured after 20 mins
[13] = Induction of [35S]Met-tRNA (unknown origin) precipitable particle formation at 30 uM measured after 20 mins

Compound	EC50 [1]	Ratio (Cricket paralysis virus [2])	Activity [3]	also measured
COc1cccc(-n2c(SCC(=O)Nc3ccc(F)cc3)nnc2-c2ccccn2)c1	170 to 350 µM	0.1 to 0.16	Not Active	–
NCCC[C@H](N)CC(=O)NCCC[C@H](N)CC(=O)NCCC[C@H](N)CC(=O)NCCC[C@H](N)CC(=O)NCCC[C@H](N)CC(=O)N[C@@H]1[C@H](O)[C@@H](OC(N)=O)[C@@H](CO)O[C@H]1NC1=N[C@@H]2C(=O)NC[C@@H](O)[C@H]2N1	0.4 to 4 µM	0.1 to 0.3	Not Active	–
NCCC[C@H](N)CC(=O)NCCC[C@H](N)CC(=O)NCCC[C@H](N)CC(=O)NCCC[C@H](N)CC(=O)NCCC[C@H](N)CC(=O)NCCC[C@H](N)CC(=O)N[C@@H]1[C@H](O)[C@@H](OC(N)=O)[C@@H](CO)O[C@H]1NC1=N[C@@H]2C(=O)NC[C@@H](O)[C@H]2N1	0.4 to 4 µM	0.1 to 0.3	Not Active	–
C[C@H](N)[C@H]1O[C@@H](O[C@@H]2[C@@H](O)[C@H](N)C[C@H](N)[C@H]2O[C@H]2O[C@H]([C@@H](C)O)[C@@H](O)[C@H](O)[C@H]2N)[C@H](O)[C@@H]1O	0.4 to 4 µM	0.1 to 0.3	Not Active	–
C/C=C(\C)C(=O)O[C@H]1[C@H](OC(C)=O)[C@]2(CO)[C@H](O)C[C@@H]3C(=CC[C@H]4[C@H]3CC[C@@H]3[C@@H]4CC[C@H](O[C@@H]4O[C@H](C(=O)O)[C@@H](O[C@@H]5O[C@H](CO)[C@@H](O)[C@H](O)[C@H]5O)[C@H](O)[C@H]4O[C@@H]4O[C@H](CO)[C@@H](O)[C@H](O)[C@H]4O)[C@]3(C)CO)[C@@H]2CC1(C)C	–	–	–	inhibition (Cricket paralysis virus [4]): Active; inhibition (INH) [5]: Active; Activity [6]: Not Active
O=C(O)c1cccc(-c2noc(-c3ccccc3F)n2)c1 [ATALUREN]	170 to 350 µM	0.1 to 0.16	Not Active	K (Cricket paralysis virus [7]): 1 to 1.6 min⁻¹; K (Cricket paralysis virus [8]): 0.14 min⁻¹
CCOCCCNC(=O)N1CCN(Cc2ccc3c(c2)OCO3)CC1	–	–	–	Activity [6]: Not Active
C[C@@H](O)[C@H]1O[C@H](O[C@H]2[C@H](O[C@@H]3O[C@H](CN)[C@@H](O)[C@H]3O)[C@@H](O)[C@H](NC(=O)[C@@H](O)CCN)C[C@@H]2N)[C@H](N)[C@@H](O)[C@@H]1O	0.4 to 4 µM	0.1 to 0.3	Not Active	–
N=C1NC(=O)/C(=C/c2ccc(-c3ccccc3[N+](=O)[O-])o2)S1	170 to 350 µM	0.1 to 0.16	Not Active	–
CC[C@H]1OC(=O)[C@H](C)[C@@H](O[C@H]2C[C@@](C)(OC)[C@@H](O)[C@H](C)O2)[C@H](C)[C@@H](O[C@@H]2O[C@H](C)C[C@H](N(C)C)[C@H]2O)[C@](C)(O)C[C@@H](C)CN(C)[C@H](C)[C@@H](O)[C@]1(C)O [AZITHROMYCIN]	–	–	–	Activity [6]: Not Active
CN[C@@H]1[C@@H](O)[C@@H](O[C@@H]2[C@@H](O)[C@H](O[C@H]3O[C@H](CN)[C@@H](O)[C@H](O)[C@H]3O)[C@@H](N)C[C@H]2N)OC[C@]1(C)O [BETAMICIN]	0.4 to 4 µM	0.1 to 0.3	Not Active	–
CN(CC(=O)O)NC(=O)C[C@H](N)C[C@@H](O)CN [NEGAMYCIN]	–	0.1 to 0.3	Not Active	–
NCCC[C@H](N)CC(=O)NCCC[C@H](N)CC(=O)NCCC[C@H](N)CC(=O)N[C@@H]1[C@H](O)[C@@H](OC(N)=O)[C@@H](CO)O[C@H]1NC1=N[C@@H]2C(=O)NC[C@@H](O)[C@H]2N1	0.4 to 4 µM	0.1 to 0.3	Not Active	–
CN[C@@H]1[C@@H](O)[C@@H](O[C@@H]2[C@@H](O)[C@H](O[C@H]3O[C@H]([C@H](C)O)[C@@H](O)[C@H](O)[C@H]3N)[C@@H](N)C[C@H]2N)OC[C@]1(C)O	0.98 µM	0.1 to 0.3	Not Active	K (Cricket paralysis virus [9]): 1 to 1.6 min⁻¹; Activity (Cricket paralysis virus [10]): Active; Activity [11]: Not Active
CC[C@H]1OC(=O)C[C@@H](O)[C@H](C)[C@@H](O[C@@H]2O[C@H](C)[C@@H](O[C@H]3C[C@@](C)(O)[C@@H](O)[C@H](C)O3)[C@H](N(C)C)[C@H]2O)[C@@H](CC=O)C[C@@H](C)C(=O)/C=C/C(C)=C/[C@@H]1CO[C@@H]1O[C@H](C)[C@@H](O)[C@@H](OC)[C@H]1OC [TYLOSIN]	–	–	–	Activity [6]: Not Active
NCCC[C@H](N)CC(=O)NCCC[C@H](N)CC(=O)NCCC[C@H](N)CC(=O)NCCC[C@H](N)CC(=O)N[C@@H]1[C@H](O)[C@@H](OC(N)=O)[C@@H](CO)O[C@H]1NC1=N[C@@H]2C(=O)NC[C@@H](O)[C@H]2N1	0.4 to 4 µM	0.1 to 0.3	Not Active	–
CN[C@@H]1[C@@H](O)[C@@H](O[C@@H]2[C@@H](O)[C@H](O[C@H]3O[C@H](CO)[C@@H](O)[C@H](O)[C@H]3N)[C@@H](N)C[C@H]2N)OC[C@]1(C)O	0.4 to 4 µM	0.1 to 0.3	Not Active	–
NCCC[C@H](N)CC(=O)NCCC[C@H](N)CC(=O)N[C@@H]1[C@H](O)[C@@H](OC(N)=O)[C@@H](CO)O[C@H]1NC1=N[C@@H]2C(=O)NC[C@@H](O)[C@H]2N1 [STREPTOTHRICIN E]	0.4 to 4 µM	0.1 to 0.3	Not Active	–
COc1cccc2c1C(=O)c1c(O)c3c(c(O)c1C2=O)C[C@@](O)(C(=O)CO)C[C@@H]3O[C@H]1C[C@H](N)[C@H](O)[C@H](C)O1 [DOXORUBICIN]	–	0.1 to 0.3	Not Active	Activity [12]: Active; Activity [13]: Active
NCCC[C@H](N)CC(=O)NCCC[C@H](N)CC(=O)NCCC[C@H](N)CC(=O)NCCC[C@H](N)CC(=O)NCCC[C@H](N)CC(=O)NCCC[C@H](N)CC(=O)NCCC[C@H](N)CC(=O)N[C@@H]1[C@H](O)[C@@H](OC(N)=O)[C@@H](CO)O[C@H]1NC1=N[C@@H]2C(=O)NC[C@@H](O)[C@H]2N1	0.4 to 4 µM	0.1 to 0.3	Not Active	–
NCCC[C@H](N)CC(=O)N[C@@H]1[C@H](O)[C@@H](OC(N)=O)[C@@H](CO)O[C@H]1NC1=N[C@@H]2C(=O)NC[C@@H](O)[C@H]2N1	0.4 to 4 µM	0.1 to 0.3	Not Active	–
